Experimental data published in ChEMBL document CHEMBL4351001, “2-Aminoimidazole-based antagonists of the 5-HT6 receptor - A new concept in aminergic GPCR ligand design” (Eur J Med Chem, 2019).
Values after ≈ are worked out from the molar mass of the structure shown. Active and inactive are the calls of the source. No cut-off for these calls is given here.

Tests used:
[1] = biological target: hERG (KCNH2) (Homo sapiens, UniProt Q12809); assay: Displacement of [3H] dofetilide from human recombinant ERG at 10^-6 M measured after 60 mins by scintillation counting method relative to control; details: probe [3H]dofetilide
[2] = Solubility of compound in water; assay type: physicochemical
[3] = in vitro; details: rat
[4] = biological target: D(2) dopamine receptor (Homo sapiens, UniProt P14416); assay: Displacement of [3H]-methylspiperone from human D2 long receptor expressed in HEK293 cells measured after 1 hr by liquid scintillation counter method; assay type: cell-based
Outline: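 HEK293 membranes stably expressing human D2L receptor, incubated 1 h at 37°C, then filtered and retained radioactivity counted; (+)-butaclamol 1 μM defines nonspecific binding. Tested in triplicate at 7–8 concentrations (10⁻¹¹–10⁻⁴ M); Ki via Cheng-Prusoff, averaged over at least two independent experiments.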

[5] = biological target: 5-hydroxytryptamine receptor 2A (Homo sapiens, UniProt P28223); assay: Displacement of [3H]ketanserin from human 5HT2A receptor expressed in CHOK1 cells incubated for 1 hr by liquid scintillation counter method; assay type: cell-based; details: read-out: Ki
[6] = biological target: T1, 5-hydroxytryptamine receptor 6 (Homo sapiens, UniProt P50406); assay: Displacement of [3H]LSD from human 5HT6 receptor expressed in HEK293 cells measured after 1 hr by liquid scintillation counter method; assay type: cell-based
[7] = biological target: 5-hydroxytryptamine receptor 7 (Homo sapiens, UniProt P34969); assay: Displacement of [3H]-5-CT from human 5HT7 receptor expressed in HEK293 cells measured after 1 hr by liquid scintillation counter method; assay type: cell-based
[8] = biological target: T2, 5-hydroxytryptamine receptor 1A (Homo sapiens, UniProt P08908); assay: Displacement of [3H]-8-OH-DPAT from human 5HT1A receptor expressed in HEK293 cells incubated for 1 hr by liquid scintillation counter method; assay type: cell-based
T2 sequence (P08908 whole entry): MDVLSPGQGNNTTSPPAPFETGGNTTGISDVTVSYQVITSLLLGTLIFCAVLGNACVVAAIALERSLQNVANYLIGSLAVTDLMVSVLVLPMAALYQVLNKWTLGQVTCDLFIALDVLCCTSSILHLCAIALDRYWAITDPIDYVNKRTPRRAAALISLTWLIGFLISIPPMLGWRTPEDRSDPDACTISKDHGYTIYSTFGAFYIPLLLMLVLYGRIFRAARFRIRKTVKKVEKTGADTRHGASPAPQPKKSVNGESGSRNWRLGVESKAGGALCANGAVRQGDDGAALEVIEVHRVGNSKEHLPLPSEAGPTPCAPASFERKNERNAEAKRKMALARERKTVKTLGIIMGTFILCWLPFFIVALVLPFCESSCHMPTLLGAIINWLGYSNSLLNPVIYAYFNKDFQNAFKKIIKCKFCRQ
Outline: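 HEK293 cells stably expressing human 5-HT1AR; membranes in 50 mM Tris–HCl, 0.1 mM EDTA, 4 mM MgCl2, 10 μM pargyline, 0.1% ascorbate; incubated 1 h at room temperature, then filtered. Nonspecific binding defined with 10 μM 5-HT.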

[9] = in vitro; details: rat; remark: listed apart in the source
[10] = Stability of compound in rat liver microsomes; assay type: ADME, Microsome
Outline: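 Incubation in triplicate with rat liver microsomes at 37°C with NADP, G6P, G6P dehydrogenase and MgCl2. Verapamil and donepezil served as microsomal activity standards.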

[11] = biological target: T3, 5-hydroxytryptamine receptor 2C (Homo sapiens) (UniProt P28335); assay: Displacement of [3H]mesulergine from human recombinant 5HT2C serotonin receptor at 10^-6M incubated for 120 mins by scintillation counter method relative to control
T3 sequence (whole entry): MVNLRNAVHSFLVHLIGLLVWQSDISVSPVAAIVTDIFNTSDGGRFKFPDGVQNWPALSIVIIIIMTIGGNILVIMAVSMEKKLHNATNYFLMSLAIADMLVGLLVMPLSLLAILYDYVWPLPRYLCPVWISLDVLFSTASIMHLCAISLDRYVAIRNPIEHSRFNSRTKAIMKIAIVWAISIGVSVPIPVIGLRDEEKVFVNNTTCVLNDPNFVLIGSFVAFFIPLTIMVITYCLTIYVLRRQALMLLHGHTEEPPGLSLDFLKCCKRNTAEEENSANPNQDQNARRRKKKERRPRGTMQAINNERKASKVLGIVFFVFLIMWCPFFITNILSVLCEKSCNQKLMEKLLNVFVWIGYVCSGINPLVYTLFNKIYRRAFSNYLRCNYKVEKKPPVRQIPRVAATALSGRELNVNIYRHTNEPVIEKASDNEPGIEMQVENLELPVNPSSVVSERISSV

[12] = biological target: Histamine H1 receptor (Homo sapiens) (UniProt P35367); assay: Displacement of [3H] pyrilamine from human recombinant H1 histamine receptor at 10^-6 M measured after 60 mins by scintillation counting method relative to control
[13] = biological target: T1, 5-hydroxytryptamine receptor 6; assay: Antagonist activity at human 5HT6 receptor expressed in HEK293 cells assessed as inhibition of 5-CT induced cAMP production measured after 30 mins by TR-FRET assay; assay type: functional, cell-based
[14] = biological target: T4, Muscarinic acetylcholine receptor M1 (Homo sapiens) (UniProt P11229); assay: Displacement of [3H] pirenzepine from human recombinant muscarinic M1 receptor at 10^-6 M measured after 60 mins by scintillation counter method relative to control
T4 sequence (whole entry): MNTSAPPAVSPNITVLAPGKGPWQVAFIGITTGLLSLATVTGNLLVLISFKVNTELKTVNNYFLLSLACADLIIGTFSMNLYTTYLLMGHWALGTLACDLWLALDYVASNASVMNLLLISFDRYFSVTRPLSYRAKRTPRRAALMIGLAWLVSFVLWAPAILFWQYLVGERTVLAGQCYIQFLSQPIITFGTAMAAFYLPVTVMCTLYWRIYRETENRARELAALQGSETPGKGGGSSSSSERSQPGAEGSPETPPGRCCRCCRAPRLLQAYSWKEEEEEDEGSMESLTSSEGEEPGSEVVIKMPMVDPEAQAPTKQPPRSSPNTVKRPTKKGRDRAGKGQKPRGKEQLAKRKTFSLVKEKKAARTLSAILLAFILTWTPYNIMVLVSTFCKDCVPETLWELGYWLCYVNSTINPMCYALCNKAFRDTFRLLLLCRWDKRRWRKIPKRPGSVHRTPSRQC

[15] = biological target: T5, Alpha-1A adrenergic receptor (Rattus norvegicus) (UniProt P43140); assay: Displacement of [3H] prazosin from rat alpha 1A adrenergic receptor at 10^-6 M measured after 60 mins by scintillation counter method relative to control
T5 sequence (whole entry): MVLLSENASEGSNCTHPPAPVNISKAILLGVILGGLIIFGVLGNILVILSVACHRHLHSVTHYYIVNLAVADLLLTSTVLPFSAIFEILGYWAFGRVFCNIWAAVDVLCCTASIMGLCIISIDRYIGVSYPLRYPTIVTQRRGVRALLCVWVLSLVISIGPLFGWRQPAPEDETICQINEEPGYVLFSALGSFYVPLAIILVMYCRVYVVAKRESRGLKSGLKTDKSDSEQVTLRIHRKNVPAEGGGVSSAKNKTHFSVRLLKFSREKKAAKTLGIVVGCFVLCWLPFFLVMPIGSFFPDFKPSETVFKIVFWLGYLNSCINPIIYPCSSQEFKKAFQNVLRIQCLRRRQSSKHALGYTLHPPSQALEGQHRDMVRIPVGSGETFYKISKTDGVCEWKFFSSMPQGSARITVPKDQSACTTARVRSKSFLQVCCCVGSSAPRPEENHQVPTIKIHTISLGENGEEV

[16] = system: Rattus norvegicus; assay: Reversal of scopolamine induced cognitive impairment impairment in Sprague-Dawley rat at 1 mg/kg, po pre treated for 2 hrs followed by scopolamine addition further treated for 30 mins and measured after 1 hr by novel object recognition test; assay type: functional, organism-based
Outline: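 Male Sprague–Dawley rats (~250 g); open-field habituation 5 min 24 h before test. Compounds p.o. 120 min and scopolamine 1.25 mg/kg i.p. 30 min before 3-min familiarization trial; 3-min recognition trial 1 h later. Exploration video-tracked; discrimination index computed; one-way ANOVA with Newman–Keuls; n = 9–10 per group; mean ± SEM.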

[17] = biological target: 5-hydroxytryptamine receptor 2B (Homo sapiens) (UniProt P41595); assay: Displacement of [3H] mesulergine from human recombinant 5HT2B receptor at 10^-6 M measured after 60 mins by scintillation counting method relative to control
[18] = biological target: T6, Muscarinic acetylcholine receptor M5 (Homo sapiens) (UniProt P08912); assay: Displacement of [3H]4-DAMP from human recombinant muscarinic M5 receptor at 10^-6 M measured after 60 mins by scintillation counter method relative to control
T6 sequence (whole entry): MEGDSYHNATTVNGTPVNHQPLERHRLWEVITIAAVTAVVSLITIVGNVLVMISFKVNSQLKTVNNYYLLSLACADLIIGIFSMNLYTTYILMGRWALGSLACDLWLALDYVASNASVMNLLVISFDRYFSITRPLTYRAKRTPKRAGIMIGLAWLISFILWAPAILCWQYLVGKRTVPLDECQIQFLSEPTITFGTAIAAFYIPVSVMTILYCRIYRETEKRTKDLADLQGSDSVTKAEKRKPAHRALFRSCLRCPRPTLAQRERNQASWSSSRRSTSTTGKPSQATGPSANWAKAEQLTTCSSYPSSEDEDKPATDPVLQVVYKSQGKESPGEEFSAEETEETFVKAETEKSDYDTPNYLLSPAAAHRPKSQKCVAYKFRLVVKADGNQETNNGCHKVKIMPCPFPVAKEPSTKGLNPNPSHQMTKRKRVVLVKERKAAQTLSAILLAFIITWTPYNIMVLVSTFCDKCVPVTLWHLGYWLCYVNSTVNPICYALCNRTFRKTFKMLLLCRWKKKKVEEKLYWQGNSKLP

[19] = biological target: 5-hydroxytryptamine receptor 2B (Homo sapiens) (UniProt P41595); assay: Antagonist activity at human recombinant 5HT2B receptor expressed in CHOK1 cells at 10^-6 M measured after 30 mins by HTRF assay relative to control; assay type: cell-based; set-up: scale not given: the % may be the effect or the level left

5-hydroxytryptamine receptor 7, sequence (P34969 whole entry): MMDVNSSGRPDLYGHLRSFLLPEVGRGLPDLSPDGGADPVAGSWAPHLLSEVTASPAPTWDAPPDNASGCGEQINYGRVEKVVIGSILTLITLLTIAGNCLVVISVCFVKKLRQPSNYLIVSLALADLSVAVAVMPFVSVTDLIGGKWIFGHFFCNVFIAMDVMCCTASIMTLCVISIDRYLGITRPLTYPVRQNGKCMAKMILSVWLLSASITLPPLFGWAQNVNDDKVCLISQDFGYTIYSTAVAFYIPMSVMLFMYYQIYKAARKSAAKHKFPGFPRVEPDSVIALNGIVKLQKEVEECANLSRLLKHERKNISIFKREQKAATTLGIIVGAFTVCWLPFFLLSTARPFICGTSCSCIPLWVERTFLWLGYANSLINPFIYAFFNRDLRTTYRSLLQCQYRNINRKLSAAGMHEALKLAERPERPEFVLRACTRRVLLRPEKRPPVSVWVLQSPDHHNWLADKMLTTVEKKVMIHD
T1 sequence (P50406 whole entry): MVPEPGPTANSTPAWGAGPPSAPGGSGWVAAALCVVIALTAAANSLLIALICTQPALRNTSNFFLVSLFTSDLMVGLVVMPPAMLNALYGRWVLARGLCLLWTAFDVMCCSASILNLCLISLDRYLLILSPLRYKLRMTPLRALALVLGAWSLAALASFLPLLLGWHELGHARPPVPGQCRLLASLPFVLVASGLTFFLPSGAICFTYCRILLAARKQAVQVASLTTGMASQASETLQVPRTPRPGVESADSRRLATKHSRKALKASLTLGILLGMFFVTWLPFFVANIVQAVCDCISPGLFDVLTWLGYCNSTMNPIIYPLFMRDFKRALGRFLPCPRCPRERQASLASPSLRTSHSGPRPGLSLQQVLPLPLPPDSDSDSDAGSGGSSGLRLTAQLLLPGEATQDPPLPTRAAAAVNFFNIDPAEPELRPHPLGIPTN
5-hydroxytryptamine receptor 2B (Homo sapiens), sequence (P41595 whole entry): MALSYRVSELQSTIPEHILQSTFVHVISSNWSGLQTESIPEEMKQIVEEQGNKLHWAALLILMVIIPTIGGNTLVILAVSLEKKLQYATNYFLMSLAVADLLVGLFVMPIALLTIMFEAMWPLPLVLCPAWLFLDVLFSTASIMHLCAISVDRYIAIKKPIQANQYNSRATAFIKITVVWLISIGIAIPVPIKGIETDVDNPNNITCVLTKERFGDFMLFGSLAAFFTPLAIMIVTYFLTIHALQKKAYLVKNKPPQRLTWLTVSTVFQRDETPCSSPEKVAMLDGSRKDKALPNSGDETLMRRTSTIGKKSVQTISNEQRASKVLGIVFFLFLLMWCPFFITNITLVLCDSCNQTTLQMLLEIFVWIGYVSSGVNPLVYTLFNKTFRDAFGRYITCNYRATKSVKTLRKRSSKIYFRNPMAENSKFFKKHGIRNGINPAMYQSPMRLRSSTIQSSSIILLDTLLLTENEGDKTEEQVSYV
5-hydroxytryptamine receptor 2A, sequence (P28223 whole entry): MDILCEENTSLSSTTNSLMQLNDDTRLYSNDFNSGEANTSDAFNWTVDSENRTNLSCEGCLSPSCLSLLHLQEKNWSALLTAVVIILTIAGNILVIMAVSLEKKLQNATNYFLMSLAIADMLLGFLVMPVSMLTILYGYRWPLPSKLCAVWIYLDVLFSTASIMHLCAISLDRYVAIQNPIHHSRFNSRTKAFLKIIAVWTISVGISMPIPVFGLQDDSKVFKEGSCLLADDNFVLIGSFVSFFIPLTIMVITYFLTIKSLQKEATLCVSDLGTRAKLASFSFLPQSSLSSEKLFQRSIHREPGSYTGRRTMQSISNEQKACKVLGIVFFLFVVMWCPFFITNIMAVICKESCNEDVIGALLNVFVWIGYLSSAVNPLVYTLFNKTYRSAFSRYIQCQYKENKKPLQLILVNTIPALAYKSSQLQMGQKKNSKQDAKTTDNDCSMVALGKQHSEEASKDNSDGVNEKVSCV
D(2) dopamine receptor, sequence (P14416 whole entry): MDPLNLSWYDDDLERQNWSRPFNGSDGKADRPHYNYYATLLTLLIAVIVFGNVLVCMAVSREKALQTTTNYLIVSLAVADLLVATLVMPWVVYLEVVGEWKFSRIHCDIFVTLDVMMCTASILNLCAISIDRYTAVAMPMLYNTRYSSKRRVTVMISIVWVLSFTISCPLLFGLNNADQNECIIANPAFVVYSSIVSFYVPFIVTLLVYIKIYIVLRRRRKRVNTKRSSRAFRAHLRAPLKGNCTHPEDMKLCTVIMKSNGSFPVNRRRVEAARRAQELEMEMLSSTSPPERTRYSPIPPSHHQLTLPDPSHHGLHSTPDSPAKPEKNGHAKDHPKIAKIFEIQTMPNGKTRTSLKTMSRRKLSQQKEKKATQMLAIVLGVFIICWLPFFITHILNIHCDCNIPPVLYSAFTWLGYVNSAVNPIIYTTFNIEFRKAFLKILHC
Histamine H1 receptor (Homo sapiens), sequence (P35367 whole entry): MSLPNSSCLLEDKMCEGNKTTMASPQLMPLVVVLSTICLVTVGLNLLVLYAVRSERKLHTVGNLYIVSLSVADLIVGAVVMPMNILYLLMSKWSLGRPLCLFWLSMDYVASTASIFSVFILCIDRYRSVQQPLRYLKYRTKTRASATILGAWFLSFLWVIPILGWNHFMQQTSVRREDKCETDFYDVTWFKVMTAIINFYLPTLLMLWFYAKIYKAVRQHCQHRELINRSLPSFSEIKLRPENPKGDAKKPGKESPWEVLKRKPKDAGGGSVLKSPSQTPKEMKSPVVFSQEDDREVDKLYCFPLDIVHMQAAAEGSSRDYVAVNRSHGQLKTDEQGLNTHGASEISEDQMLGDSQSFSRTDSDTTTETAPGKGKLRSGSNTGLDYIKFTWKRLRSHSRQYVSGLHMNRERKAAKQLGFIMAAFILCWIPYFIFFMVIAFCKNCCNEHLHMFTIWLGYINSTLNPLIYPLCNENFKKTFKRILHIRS
hERG (KCNH2), sequence (Q12809 whole entry): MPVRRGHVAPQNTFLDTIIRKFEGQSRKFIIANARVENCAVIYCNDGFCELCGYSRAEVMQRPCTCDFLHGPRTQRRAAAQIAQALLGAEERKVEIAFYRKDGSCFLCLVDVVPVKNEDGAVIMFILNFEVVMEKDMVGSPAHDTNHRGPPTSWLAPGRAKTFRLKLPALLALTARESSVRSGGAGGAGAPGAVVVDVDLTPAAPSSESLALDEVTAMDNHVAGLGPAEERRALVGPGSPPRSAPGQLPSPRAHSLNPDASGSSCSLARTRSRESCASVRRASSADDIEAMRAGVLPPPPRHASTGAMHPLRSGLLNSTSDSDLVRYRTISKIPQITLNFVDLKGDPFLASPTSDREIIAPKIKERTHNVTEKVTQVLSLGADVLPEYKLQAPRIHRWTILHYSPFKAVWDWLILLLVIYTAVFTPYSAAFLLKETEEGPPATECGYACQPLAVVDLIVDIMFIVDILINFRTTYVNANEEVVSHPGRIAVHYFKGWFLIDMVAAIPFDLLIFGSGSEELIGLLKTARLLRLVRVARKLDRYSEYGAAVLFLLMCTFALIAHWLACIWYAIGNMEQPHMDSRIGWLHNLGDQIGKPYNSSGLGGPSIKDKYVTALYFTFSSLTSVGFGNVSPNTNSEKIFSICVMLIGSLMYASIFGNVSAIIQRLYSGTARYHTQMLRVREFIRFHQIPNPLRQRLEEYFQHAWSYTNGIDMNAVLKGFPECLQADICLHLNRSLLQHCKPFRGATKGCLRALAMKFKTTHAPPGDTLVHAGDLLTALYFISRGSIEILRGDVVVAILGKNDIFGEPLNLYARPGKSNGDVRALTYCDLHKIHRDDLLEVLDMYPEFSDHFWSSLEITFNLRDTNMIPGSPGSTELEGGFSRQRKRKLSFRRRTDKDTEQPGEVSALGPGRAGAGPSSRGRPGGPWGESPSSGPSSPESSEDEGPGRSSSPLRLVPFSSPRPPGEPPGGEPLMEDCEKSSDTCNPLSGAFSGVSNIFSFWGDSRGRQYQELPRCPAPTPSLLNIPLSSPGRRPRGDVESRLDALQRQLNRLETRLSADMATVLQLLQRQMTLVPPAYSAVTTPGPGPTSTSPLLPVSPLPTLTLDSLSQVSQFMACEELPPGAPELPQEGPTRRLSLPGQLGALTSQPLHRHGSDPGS

Row | SMILES | microsomal CLint ([3]; microsomes) | Ki [4] | Ki [5] | Ki [6] | Ki ([8]; read-out: Ki) | half-life ([9]; microsomes) | inhibition [11] | inhibition [14] | inhibition [15] | also measured
1 | CC(=O)Nc1nc(C)c(-c2cn(S(=O)(=O)c3ccccc3)c3ccccc23)[nH]1.Cl | – | – | – | – | – | – | – | – | – | inhibition at 1 h, 1 µM [1]: 2.4%; solubility ([2]; water, read-out: solubility): 100 to 10000 µg/mL
2 | CC(=O)Nc1nc(C)c(-c2cn(S(=O)(=O)c3ccccc3)c3ccccc23)[nH]1 [listing 1 of 2 here] | 7.3 µL/min/mg | > 10000 nM | > 10000 nM | 25 nM | > 10000 nM | 190 min | – | – | – | solubility ([2]; buffer): Insoluble; Ki ([7]; read-out: Ki): > 10000 nM; Stability [10]: Stable
3 | Cc1nc(N)[nH]c1-c1cn(S(=O)(=O)c2ccccc2)c2ccccc12 | – | – | 100 nM | – | > 10000 nM | – | 71.6% | 3.8% | 12.2% | inhibition [17]: 4.5%; inhibition [18]: 7.6%
4 | CC(=O)Nc1nc(C)c(-c2cn(S(=O)(=O)c3ccccc3)c3ccccc23)[nH]1 [listing 2 of 2 here] | – | – | – | – | – | – | 22.4% | – | -1.5% | Activity [19]: -1.9%; inhibition [12]: -5.9%; Kb [13]: 1.3 nM
5 | Cc1nc(N)[nH]c1-c1ccc2ccn(S(=O)(=O)c3ccccc3)c2c1.Cl | 104 µL/min/mg | 708 nM | 1170 nM | 4 nM | > 10000 nM | 13 min | – | – | – | solubility ([2]; buffer): Soluble; Ki ([7]; read-out: Ki): 776 nM; Stability [10]: Unstable

The next lines start with results.

Row | microsomal CLint ([3]; microsomes) | Ki [4] | Ki [5] | Ki [6] | Ki ([8]; read-out: Ki) | half-life ([9]; microsomes) | inhibition [11] | inhibition [14] | inhibition [15] | SMILES | also measured
6 | – | 3980 nM | 1230 nM | 21 nM | – | – | 28% | -4% | 4% | COc1ccc2c(c1)c(-c1[nH]c(NCC(F)F)nc1C)cn2S(=O)(=O)c1ccccc1 | microsomal CLint ([3]; liver microsomes): 39 µL/min/mg; inhibition [12]: 1%; solubility ([2]; water, read-out: solubility): 1000 to 10000 µg/mL (≈ 2.24 to 22.4 mM); Kb [13]: 13 nM; Ki ([7]; hek293): Not Active; Ki ([8]; hek293): Not Active; half-life ([9]; liver microsomes): 36 min
7 | 17.6 µL/min/mg | – | – | – | – | 79 min | – | – | – | COc1cc2c(cc1OC)C(=O)C(CC1CCN(Cc3ccccc3)CC1)C2 (stereo not given) [DONEPEZIL] | Activity [16]: Active
8 | – | – | 794 nM | – | > 10000 nM | – | 82% | 6.7% | 33.1% | COc1ccc2c(c1)c(-c1cnc(N)[nH]1)cn2S(=O)(=O)c1ccccc1 | inhibition [17]: 1.7%; inhibition [18]: 5.6%
